This is a sample that favours compounds with a hit; in the whole collection about 3.1% have one here.
MBD2 inh – MBD2-methylated oligo binding inhibition | Q9UBB5 | TR-FRET, MBD2 binding to methylated oligonucleotide | inhibition, % at 4.4 µM | hit rate 0.31% among 370,000; in the data active means inhibition above about 13%
RBBP9 inh – human RBBP9 hydrolase inhibition; O75884; recombinant RBBP9, FP-Rh probe fluorescence polarization; inhibition, % at 7.94 µM; hit rate 0.2% among 220,000; AID 1515;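 active means inhibition above the campaign mean of all tested compounds plus 3 SD, cut at about 14% in these data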;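 further: plate controls were DMSO wells with RBBP9 for no effect and wells lacking RBBP9 protein for full effect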
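System: RBBP9 protein | Quantity: 2.5 µM RBBP9 dispensing solution, before mixing | Reagent: FP-Rh probe, 375 nM dispensing solution | Timing: Enzyme-compound preincubation 30 min, then probe labeling 45 min, 25 °C | Measured by: Fluorescence polarization | Read-out: % inhibition | Replication: One well per compound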
ABHD5 PLIN5 PPI – inhibitors of human ABHD5-perilipin-5 interaction. Split G. princeps luciferase complementation, luminescence, 4 h. inhibition, % at 4 µM. Q00G26+Q8WTS1. hit rate 0.78% among 360,000;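 active means inhibition above the mean inhibition across every tested compound plus 3 SD, cut at about 22% in these data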;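 further: 0% = DMSO only wells and the 100% control is not disclosed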
PRMT1 inh – PRMT1 (human) inhibition, primary screen; Q99873; recombinant PRMT1, activity-based probe fluorescence polarization; inhibition, % at 2.79 µM; hit rate 1.3% among 370,000;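 active means inhibition above about 21% made by adding two undisclosed values, limit read from the data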
LEDGF integ inh – blocks HIV-1 LEDGF/p75-dependent DNA integration. TR-FRET IN-LEDGF/p75 DNA integration, Eu/Cy5. inhibition, % at 3.7 µM. hit rate 0.64% among 370,000;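 active means inhibition above the screen-wide mean plus 3 SD, cut at about 13% in these data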;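 further: signal is the Cy5 over europium emission ratio at 671 and 618 nm; 0% = plate median of compound wells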
UHRF1 binding – UHRF1 methyl-DNA binding inhibition. Q96T88. UHRF1 binding to methylated oligo, TR-FRET. inhibition, % at 4.4 µM. hit rate 0.75% among 370,000. AID 687016; in the data active means inhibition above about 21%;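 further: UHRF1 SRA domain binding a hemimethylated CpG hairpin DNA probe; 0% = median of test compound wells and 100% = reference inhibitor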
Target sequence (Q96T88 whole entry, looked up, the tested form may be a part): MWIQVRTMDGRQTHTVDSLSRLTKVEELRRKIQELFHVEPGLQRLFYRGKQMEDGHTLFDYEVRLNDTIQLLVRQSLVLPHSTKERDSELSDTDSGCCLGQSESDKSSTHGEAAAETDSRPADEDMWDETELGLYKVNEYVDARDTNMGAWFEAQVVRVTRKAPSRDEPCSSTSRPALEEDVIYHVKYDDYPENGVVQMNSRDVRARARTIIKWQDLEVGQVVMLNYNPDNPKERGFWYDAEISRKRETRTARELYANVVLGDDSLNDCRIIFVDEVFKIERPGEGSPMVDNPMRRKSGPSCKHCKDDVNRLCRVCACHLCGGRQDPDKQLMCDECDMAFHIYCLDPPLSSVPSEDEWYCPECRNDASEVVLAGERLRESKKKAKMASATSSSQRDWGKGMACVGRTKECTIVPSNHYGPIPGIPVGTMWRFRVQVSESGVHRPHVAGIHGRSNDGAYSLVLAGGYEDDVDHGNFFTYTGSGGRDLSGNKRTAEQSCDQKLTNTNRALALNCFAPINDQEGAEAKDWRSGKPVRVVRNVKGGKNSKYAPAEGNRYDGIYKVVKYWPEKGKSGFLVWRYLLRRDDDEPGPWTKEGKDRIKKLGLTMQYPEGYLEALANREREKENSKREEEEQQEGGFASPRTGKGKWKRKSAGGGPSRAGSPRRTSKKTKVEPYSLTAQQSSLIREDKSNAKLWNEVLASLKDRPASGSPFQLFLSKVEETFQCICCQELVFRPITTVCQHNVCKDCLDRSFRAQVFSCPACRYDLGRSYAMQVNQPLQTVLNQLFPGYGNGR
IN multimer up – activates HIV-1 integrase multimerization in LEDGF counter-screen. TR-FRET HIV-1 integrase multimerization, biochemical. AID 1053131. hit rate 17% among 2,000. shares compounds with LEDGF integ inh. activation, % at 7.7 µM; in the data active means activation above about 8.9%
TRFRET interf – counter-screen for LEDGF/p75 integration inhibitors: TR-FRET optical interference; shares compounds with LEDGF integ inh; TR-FRET optical interference counterscreen, HIV-1 IN multimerization; inhibition, % at 7.7 µM; 2,000 tested, under 10 active; AID 1053135;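 active means inhibition above the mean over all tested compounds plus 3 SD, which no compound reached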;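 further: 0% = integrase with antibodies and DMSO and 100% = antibodies without integrase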
LEDGF integ conf – confirmation of HIV-1 LEDGF/p75-dependent integration inhibitors | shares compounds with LEDGF integ inh | TR-FRET LEDGF/p75-dependent HIV-1 integration, biochemical | inhibition, % at 3.7 µM | hit rate 36% among 2,000 | AID 1053136; in the data active means inhibition above about 14%
* hit, by the source's call.

What do the screens show for `O=C1c2c(O)cc(O)cc2O[C@H](c2ccc(O)c(O)c2)[C@H]1O`?
MBD2 inh: -6; RBBP9 inh: -5; ABHD5 PLIN5 PPI: -9; PRMT1 inh: 1; LEDGF integ inh: 23*; UHRF1 binding: 0; IN multimer up: 2; TRFRET interf: -8; LEDGF integ conf: 12

How did CCOC(=O)c1c(C)oc2c1c(C=NCC1CCCO1)c(O)c1ccccc12 (stereo not drawn) do in these assays?
MBD2 inh: -5; RBBP9 inh: 3; ABHD5 PLIN5 PPI: -21; PRMT1 inh: 18; LEDGF integ inh: 17*; UHRF1 binding: 9; IN multimer up: 1; TRFRET interf: -3; LEDGF integ conf: -1

Results for CCCc1nc2ccc(C)cn2c1Cc1ccc(C)cc1 ?
MBD2 inh: 11; ABHD5 PLIN5 PPI: 0; PRMT1 inh: -1; LEDGF integ inh: 14*; UHRF1 binding: 21*; IN multimer up: 1; TRFRET interf: -4; LEDGF integ conf: -11

How did Cc1ccccc1NC(=O)[C@@H]1CC(=O)O[C@@H]1c1ccccc1 do in these assays?
MBD2 inh: 2; PRMT1 inh: 4; LEDGF integ inh: -3; UHRF1 binding: 1

How did COc1ccc2nc(NC(=O)c3ccccc3F)sc2c1 do in these assays?
MBD2 inh: -4; ABHD5 PLIN5 PPI: -1; PRMT1 inh: 0; LEDGF integ inh: 16*; UHRF1 binding: -1; IN multimer up: 1; TRFRET interf: -3; LEDGF integ conf: -2

What do the screens show for `C=CCc1c(C)nc(-c2ccccc2)nc1N/N=C/c1ccccc1`?
MBD2 inh: 2; RBBP9 inh: 1; ABHD5 PLIN5 PPI: -7; PRMT1 inh: 0; LEDGF integ inh: 53*; UHRF1 binding: -4; IN multimer up: -1; TRFRET interf: 5; LEDGF integ conf: 25*

What do the screens show for `O=C(CCc1n[nH]c(=O)[nH]c1=O)N/N=C/c1ccco1`?
MBD2 inh: 4; RBBP9 inh: -6; ABHD5 PLIN5 PPI: 5; PRMT1 inh: 1; LEDGF integ inh: 15*; UHRF1 binding: 8; IN multimer up: -1; TRFRET interf: 4; LEDGF integ conf: 5

Results for CC(C)(C)c1cccc(N/C(=C\C(=O)c2ccccc2)c2ccccc2)c1 ?
MBD2 inh: -6; PRMT1 inh: -1; LEDGF integ inh: 3; UHRF1 binding: -1

What do the screens show for `CC(=O)/C=C\c1ccccc1OC(=O)c1cc2ccccc2oc1=O`?
MBD2 inh: -5; ABHD5 PLIN5 PPI: 17; PRMT1 inh: 3; LEDGF integ inh: -1; UHRF1 binding: 0

Results for CCCCCCCCN1C(=O)[C@@H](CC(=O)NCc2ccc(OC)c(OC)c2)C[C@@]2(C(=O)OC)C1=C[C@H](C(C)C)O[C@@H]2C1CC1 ?
MBD2 inh: -6; PRMT1 inh: 3; LEDGF integ inh: 4; UHRF1 binding: -2

How did CN1Cc2nnn(CC3CCCCC3)c2-c2ccccc2S1(=O)=O do in these assays?
MBD2 inh: 1; PRMT1 inh: -1; LEDGF integ inh: 4; UHRF1 binding: 2

Results for O=C(N/C=C/c1ccco1)NCc1ccccc1 ?
MBD2 inh: 7; RBBP9 inh: -7; ABHD5 PLIN5 PPI: 2; PRMT1 inh: 12; LEDGF integ inh: 28*; UHRF1 binding: 23*; IN multimer up: 14*; TRFRET interf: -73; LEDGF integ conf: 44*

Results for COc1cccc(N2CCN(CC(=O)NCc3c(F)cccc3F)CC2)c1 ?
MBD2 inh: 0; PRMT1 inh: -5; LEDGF integ inh: 1; UHRF1 binding: -1

Bioassay records: PubChem BioAssay, The Scripps Research Institute Molecular Screening Center
